The values below come from ChEMBL document CHEMBL1132488, “On the bioactive conformation of NAN-190 (1) and MP3022 (2), 5-HT(1A) receptor antagonists” (J Med Chem, 1999).

What is called ED50 is the dose at which the effect has come halfway, by size or by number of responders. Usually Ki stands for the dissociation constant of the complex between target and ligand, obtained from inhibition or displacement.

The species entered for test [1] is Rattus norvegicus. As to the kind of experiment: Effect on 8-OH-DAPT- induced behavioral syndrome(FBP: flat body posture) by the compound in reserpine pretreated rats at a dose of 32; FBP mean score. Type of test: functional. The method, boiled down: (§1)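 Reserpinized male Wistar rats (reserpine 1 mg/kg sc, 18 h before), groups of 6. Compound given ip in 1% Tween 80 60 min before 8-OH-DPAT 5 mg/kg sc. FBP/FT rated 0–3 at 3, 6, 9, 12 and 15 min after agonist, summed (max 15). Mean ± SEM; Newman–Keuls test; ED50 with range.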

Test [2] is filed under the species Rattus norvegicus. As to the kind of experiment: Induction of behavioral syndrome(FT: forepaw treading) by the compound in reserpine pretreated rats at a dose of 8; FT mean score. The format is functional. In outline:
(§2)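 Male Wistar rats (260–300 g) were given reserpine 1 mg/kg sc in saline 18 h before testing. Test compound was then given alone ip as a 1% Tween 80 suspension (2 mL/kg). FBP and FT were each scored 0–3 and summed (maximum 15). n=6 per group; mean ± SEM; Newman–Keuls test.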

Test [3] is filed under the species Rattus norvegicus. As to the kind of experiment: Induction of behavioral syndrome(FT: forepaw treading) by the compound in reserpine pretreated rats at a dose of 16; FT mean score. Type of test: functional. The method, boiled down: as §2
The species named for test [4] is Rattus norvegicus. As to the kind of experiment: Induction of behavioral syndrome(FBP: flat body posture) by the compound in reserpine pretreated rats at a dose of 16; FBP mean score. The format is functional. In outline:
(§3)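 Male Wistar rats (260–300 g), groups of 6, given reserpine 1 mg/kg sc 18 h before test. Compounds given ip as 1% Tween 80 suspension. FBP and FT rated 0–3 in 45-s sessions every 3 min, starting 3 min after dosing. Score summed over 5 periods (max 15 per symptom). Mean ± SEM; Newman–Keuls test.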

The species entered for test [5] is Rattus norvegicus. As to the kind of experiment: Induction of behavioral syndrome(FBP: flat body posture) by the compound in reserpine pretreated rats at a dose of 8; FBP mean score. The format is functional. The method, boiled down: as §2
For test [6], the species on record is Rattus norvegicus. As to the kind of experiment: Effective dose of the required to induce LLR(lower lip retraction). The format is functional. The method, boiled down:
(§4)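 Male Wistar rats, groups of 6, given compound alone ip as 1% Tween 80 suspension. Lower incisor visibility scored 0/0.5/1 at 15, 30 and 45 min after dosing, summed (max 3 per rat). Mean ± SEM versus vehicle, Newman–Keuls test; ED50 with range.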

The species named for test [7] is Rattus norvegicus. As to the kind of experiment: Dose Inducing behavioral syndrome(FBP: flat body posture) by the compound in reserpine pretreated rats. Type of test: functional. The method, boiled down: as §3
The subject of test [8] is Rattus norvegicus. As to the kind of experiment: Induction of LLR(lower lip retraction) by the compound in rats at a dose of 4 mg/kg; LLR score. The format is functional. The method, boiled down:
as §4

The species named for test [9] is Rattus norvegicus. As to the kind of experiment: Effect on 8-OH-DAPT- induced behavioral syndrome(FT: forepaw treading) by the compound in reserpine pretreated rats at a dose of 32; FT mean score. Type of test: functional. In outline: as §1
The species entered for test [10] is Rattus norvegicus. As to the kind of experiment: Induction of behavioral syndrome(FT: forepaw treading) by the compound in reserpine pretreated rats at a dose of 32; FT mean score. The format is functional. The method, boiled down: as §2
For test [11], the species on record is Rattus norvegicus. As to the kind of experiment: Induction of behavioral syndrome(FBP: flat body posture) by the compound in reserpine pretreated rats at a dose of 32; FBP mean score. Type of test: functional. The method, boiled down: as §2
The species named for test [12] is Rattus norvegicus. As to the kind of experiment: Effect on 8-OH-DAPT- induced behavioral syndrome(FT: forepaw treading) by the compound in reserpine pretreated rats at a dose of 16; FT mean score. Type of test: functional. In outline:
as §1

The test system of test [13] is Rattus norvegicus. As to the kind of experiment: Induction of LLR(lower lip retraction) by the compound in rats at a dose of 8 mg/kg; LLR score. The format is functional. In outline:
as §4

The species entered for test [14] is Rattus norvegicus. As to the kind of experiment: Effect on 8-OH-DAPT- induced behavioral syndrome(FT: forepaw treading) by the compound in reserpine pretreated rats at a dose of 8; FT mean score. Type of test: functional. In outline:
as §1

In test [15] the test system is Rattus norvegicus. As to the kind of experiment: Induction of LLR(lower lip retraction) by the compound in rats at a dose of 2 mg/kg; LLR score. Type of test: functional. The method, boiled down:
as §4

For test [16], the species on record is Rattus norvegicus. As to the kind of experiment: Effect on 8-OH-DAPT- induced behavioral syndrome(FBP: flat body posture) by the compound in reserpine pretreated rats at a dose of 16; FBP mean score. Type of test: functional. The method, boiled down:
as §1

In test [17] the target is T1, 5-hydroxytryptamine receptor 1A (Rattus norvegicus, UniProt P19327).
T1 sequence (P19327 whole entry): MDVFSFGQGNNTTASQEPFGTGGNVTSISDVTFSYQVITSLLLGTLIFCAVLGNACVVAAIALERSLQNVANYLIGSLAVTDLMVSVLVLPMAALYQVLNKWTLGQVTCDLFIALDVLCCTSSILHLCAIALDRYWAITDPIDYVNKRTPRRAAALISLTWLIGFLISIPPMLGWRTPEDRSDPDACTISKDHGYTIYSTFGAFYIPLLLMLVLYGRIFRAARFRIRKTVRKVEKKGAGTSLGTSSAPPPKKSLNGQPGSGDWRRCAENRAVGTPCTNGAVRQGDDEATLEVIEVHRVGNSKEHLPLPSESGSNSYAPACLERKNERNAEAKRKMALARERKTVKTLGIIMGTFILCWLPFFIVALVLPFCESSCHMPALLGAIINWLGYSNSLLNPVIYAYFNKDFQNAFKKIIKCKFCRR
As to the kind of experiment: Ability to displace [3H]8-OH-DPAT from 5-hydroxytryptamine 1A receptor. The method, boiled down: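 Rat hippocampal membranes, [3H]8-OH-DPAT radioligand. Ki from at least three competition experiments, each with 10–14 drug concentrations run in triplicate. Ki calculated with the Cheng–Prusoff equation.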

For test [18], the species on record is Rattus norvegicus. As to the kind of experiment: Effect on 8-OH-DAPT- induced behavioral syndrome(FBP: flat body posture) by the compound in reserpine pretreated rats at a dose of 8; FBP mean score. Type of test: functional. In outline: as §1
The species named for test [19] is Rattus norvegicus. As to the kind of experiment: Dose Inducing behavioral syndrome(FT: forepaw treading) by the compound in reserpine pretreated rats. Type of test: functional. The method, boiled down:
as §3

`O=C1[C@H]2CCCC[C@H]2C(=O)N1CCCCN1CCc2ccccc2C1`: the FBP mean score in the test listed under Rattus norvegicus [1] was 11.7; in the test filed under Rattus norvegicus [4], 2.3; in the test listed under Rattus norvegicus [5] it was 0.1; in the test filed under Rattus norvegicus [11], 3.7; in the test filed under Rattus norvegicus [16], 13.3; in the test filed under Rattus norvegicus [18] it was 14.6. For the same compound, the FT mean score is 0.1 in the test listed under Rattus norvegicus [2]; 0.2 in the test filed under Rattus norvegicus [3]; 6 in the test listed under Rattus norvegicus [9]; 0.2 in the test listed under Rattus norvegicus [10]; 7.7 in the test listed under Rattus norvegicus [12]; 9.8 in the test listed under Rattus norvegicus [14]. In addition, the figures for the ED50 in the test filed under Rattus norvegicus [6], in the test listed under Rattus norvegicus [7] and in the test listed under Rattus norvegicus [19] were 3.9 mg/kg, above 32 mg/kg and 17 mg/kg, respectively. The LLR score in the test with Rattus norvegicus [8] stood at 1.9; in the test with Rattus norvegicus [13], 2.5; in the test with Rattus norvegicus [15] it was 1. Moreover, the inhibition constant Ki in test [17] was determined as 50 nM.
